The test system of one assay is Staphylococcus aureus. Briefly: Antimicrobial activity against Staphylococcus aureus by broth microdilution assay. The class given is functional.
For assay [1], the system named is Mycobacterium tuberculosis. The assay can be described thus: Antimicrobial activity against Mycobacterium tuberculosis H37Rv by microplate Alamar blue assay. The class given is functional. An outline of the steps:
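Virulent H37Rv strain in a microplate Alamar blue assay. MIC defined as the lowest concentration giving at least 90% growth inhibition.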

The next assay relates to Bacillus anthracis. Briefly: Antimicrobial activity against Bacillus anthracis. The class given is functional. The gist of the method:
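Compounds tested over 100 µg/mL down to 48.8 ng/mL. MIC taken as the lowest concentration preventing visible bacterial growth.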

For assay [2], the system named is Mycolicibacterium smegmatis. Briefly: Antimicrobial activity against Mycobacterium smegmatis by broth microdilution assay. The format is functional.
For another assay, the system named is Candida albicans. The assay can be described thus: Antimicrobial activity against Candida albicans by broth microdilution assay. The format is functional.
A further assay relates to Vero. The assay can be described thus: Cytotoxicity against african green monkey Vero cells. The format is cell-based. To be noted: Chlorocebus sabaeus.
Assay [3] is described as follows: Selectivity ratio of MIC for Mycobacterium tuberculosis H37Rv to MIC for Bacillus anthracis. The class given is functional.

This is an account of results in ChEMBL document CHEMBL1152337, “Antimicrobial ambiguine isonitriles from the cyanobacterium Fischerella ambigua” (J Nat Prod, 2009).

Values after ≈ are worked out from the molar mass of the structure shown. Bounds are passed on as bounds.

Molecule GENTAMICIN yielded a minimal inhibitory concentration (MIC) against Staphylococcus aureus of 1.4 µM.

Regarding `[C-]#[N+][C@]12[C@H]3O[C@H]3C(C)(C)c3[nH]c4cccc5c4c3[C@]1(O)[C@H](C[C@@H](Cl)[C@]2(C)C=C)C5(C)C` [AMBIGUINE E ISONITRILE], the minimum inhibitory concentration (MIC) in assay [1] was 21 µM (≈ 9.18 µg/mL); in the assay with Bacillus anthracis, 3.6 µM (≈ 1.57 µg/mL); in the assay on Staphylococcus aureus, 1.5 µM (≈ 0.655 µg/mL); in assay [2], 1.4 µM (≈ 0.612 µg/mL); against Candida albicans it was less than 0.9 µM. Besides, inhibition with Vero was half-maximal at 42.6 µM (IC50).

Molecule `[C-]#[N+][C@]12[C@H](O)C(=O)C(C)(C)c3[nH]c4cccc5c4c3[C@]1(O)[C@H](C[C@@H](Cl)[C@]2(C)C=C)C5(C)C` [AMBIGUINE O ISONITRILE] displayed an MIC in the assay on Bacillus anthracis of 13.8 µM (≈ 6.25 µg/mL). Also, half-maximal inhibition in the assay with Vero (IC50) required 80.7 µM.

In the case of `[C-]#[N+][C@]12C[C@@H](O)C(C)(C)c3[nH]c4cccc5c4c3[C@]1(O)[C@H](CC[C@]2(C)C=C)C5(C)C` [AMBIGUINE N ISONITRILE], the minimal inhibitory concentration (MIC) was 27.1 µM (≈ 11 µg/mL) in assay [1]; 30.9 µM (≈ 12.5 µg/mL) against Bacillus anthracis; 5.5 µM (≈ 2.23 µg/mL) in the assay with Staphylococcus aureus; 48.8 µM (≈ 19.7 µg/mL) in assay [2]; less than 1 µM against Candida albicans. The molecule further came in with an IC50 in the assay with Vero of 118 µM.

In the case of `[C-]#[N+][C@]12C=CC(C)(C)c3[nH]c4cccc5c4c3[C@]1(O)[C@H](C[C@@H](Cl)[C@]2(C)C=C)C5(C)C` [AMBIGUINE K ISONITRILE], the MIC in assay [1] is 6.6 µM (≈ 2.78 µg/mL); against Bacillus anthracis, 7.4 µM (≈ 3.12 µg/mL); against Staphylococcus aureus it was 4.6 µM (≈ 1.94 µg/mL); in assay [2], 23.7 µM (≈ 9.98 µg/mL); in the assay with Candida albicans, less than 0.9 µM. Further, the midpoint of inhibition in the assay with Vero, the IC50, lay at 53.2 µM.

On to `[C-]#[N+][C@]12C[C@@H](O)C(C)(C)c3[nH]c4cccc5c4c3[C@]1(O)[C@H](C[C@@H](Cl)[C@]2(C)C=C)C5(C)C` [AMBIGUINE M ISONITRILE], for which the minimum inhibitory concentration (MIC) in assay [1] was 7.5 µM (≈ 3.29 µg/mL); with Bacillus anthracis, 28.5 µM (≈ 12.5 µg/mL); in the assay on Staphylococcus aureus it was 4.7 µM (≈ 2.06 µg/mL); in assay [2], 25.8 µM (≈ 11.3 µg/mL); against Candida albicans, 1.1 µM (≈ 0.483 µg/mL). The molecule also registered an IC50 with Vero of 79.8 µM.

For `[C-]#[N+][C@@H]1[C@]2(O)c3c(C(C)(C)C=C)[nH]c4cccc(c34)C(C)(C)[C@H]2CC[C@]1(C)C=C` [AMBIGUINE C ISONITRILE], the MIC was 7 µM (≈ 2.72 µg/mL) in assay [1]; 16.1 µM (≈ 6.26 µg/mL) against Bacillus anthracis; 7.4 µM (≈ 2.88 µg/mL) against Staphylococcus aureus; 59.6 µM (≈ 23.2 µg/mL) in assay [2]; less than 1 µM with Candida albicans. Also, half-maximal inhibition with Vero (IC50) required 78.3 µM.

For `[C-]#[N+][C@@H]1[C@H]2c3c[nH]c4cccc(c34)C(C)(C)[C@@H]2CC[C@]1(C)C=C` [HAPALINDOLE H], the MIC in assay [1] is 58.8 µM (≈ 17.9 µg/mL); in the assay on Bacillus anthracis it was more than 128 µM; in the assay on Staphylococcus aureus, more than 128 µM; in assay [2] it was 39.6 µM (≈ 12.1 µg/mL); in the assay with Candida albicans, 5.1 µM (≈ 1.55 µg/mL). In the assay with Vero, this molecule came in with a concentration for half-maximal inhibition (IC50) of more than 128 µM.

Molecule `O=C(O)c1cn(C2CC2)c2cc(N3CCNCC3)c(F)cc2c1=O` [CIPROFLOXACIN] had an MIC against Bacillus anthracis of 0.2 µM (≈ 0.0663 µg/mL).

In assay [1], `CO[C@H]1/C=C/O[C@@]2(C)Oc3c(C)c(O)c4c(O)c(c(/C=N/N5CCN(C)CC5)c(O)c4c3C2=O)NC(=O)/C(C)=C\C=C\[C@H](C)[C@H](O)[C@@H](C)[C@@H](O)[C@@H](C)[C@H](OC(C)=O)[C@@H]1C` [RIFAMPIN] came in with a minimum inhibitory concentration (MIC) of 0.1 µM (≈ 0.0823 µg/mL). The molecule further came in with a concentration for half-maximal inhibition (IC50) in the assay on Vero of 97.9 µM.

As for `COc1c(N2C[C@@H]3CCCN[C@@H]3C2)c(F)cc2c(=O)c(C(=O)O)cn(C3CC3)c12` [MOXIFLOXACIN], the minimum inhibitory concentration (MIC) in assay [2] stood at 0.7 µM (≈ 0.281 µg/mL).

`[C-]#[N+][C@H]1[C@@](C)(C=C)[C@H](Cl)C[C@@H]2C(C)(C)c3cccc4[nH]c(C(C)(C)C=C)c(c34)[C@]21O` [AMBIGUINE B ISONITRILE]: the MIC against Bacillus anthracis is 3.7 µM (≈ 1.57 µg/mL); against Staphylococcus aureus it was 10.9 µM (≈ 4.61 µg/mL); in assay [2], 27.8 µM (≈ 11.8 µg/mL); in the assay with Candida albicans, 1.7 µM (≈ 0.719 µg/mL). Further, half-maximal inhibition with Vero (IC50) required 58.6 µM.

As for `[C-]#[N+][C@]12C=CC(C)(C)c3[nH]c4cccc5c4c3[C@]1(O)[C@H](CC[C@]2(C)C=C)C5(C)C` [AMBIGUINE L ISONITRILE], the MIC in assay [1] is 11.7 µM (≈ 4.52 µg/mL); against Bacillus anthracis, 16.2 µM (≈ 6.26 µg/mL); in the assay on Staphylococcus aureus, 10.5 µM (≈ 4.06 µg/mL); in assay [2], 29.3 µM (≈ 11.3 µg/mL); against Candida albicans, less than 1 µM. In the assay on Vero, this molecule yielded a half-maximal inhibitory concentration (IC50) of 44.6 µM.

In assay [1], `[C-]#[N+][C@]12[C@@H](O)[C@H](O)C(C)(C)c3[nH]c4cccc5c4c3[C@]1(O)[C@H](C[C@@H](Cl)[C@]2(C)C=C)C5(C)C` [AMBIGUINE F ISONITRILE] yielded an MIC of 61.2 µM (≈ 27.8 µg/mL). This molecule registered a 50% inhibitory concentration (IC50) in the assay with Vero of 57.9 µM.

For the molecule `[C-]#[N+][C@@H]1[C@@H]2c3c(C(C)(C)C=C)[nH]c4cccc(c34)C(C)(C)[C@H]2C[C@@H](Cl)[C@]1(C)C=C` [AMBIGUINE A ISONITRILE], the minimum inhibitory concentration (MIC) is 46.7 µM (≈ 19 µg/mL) in assay [1]; 1 µM (≈ 0.407 µg/mL) against Bacillus anthracis; 1.8 µM (≈ 0.733 µg/mL) against Staphylococcus aureus; 14.8 µM (≈ 6.02 µg/mL) in assay [2]; less than 1 µM against Candida albicans. Half-maximal inhibition in the assay with Vero (IC50) required 26 µM.

`CC(=O)N1CCN(c2ccc(OCC3COC(Cn4ccnc4)(c4ccc(Cl)cc4Cl)O3)cc2)CC1` (stereo not given) [KETOCONAZOLE] came in with a minimum inhibitory concentration (MIC) against Candida albicans of 0.03 µM (≈ 0.0159 µg/mL).

As for `[C-]#[N+][C@@H]1[C@@H]2c3c[nH]c4cccc(c34)C(C)(C)[C@H]2C[C@@H](Cl)[C@]1(C)C=C` [HAPALINDOLE G], the MIC in assay [1] was 6.8 µM (≈ 2.3 µg/mL); with Bacillus anthracis, more than 128 µM; with Staphylococcus aureus, more than 128 µM; in assay [2], 34 µM (≈ 11.5 µg/mL); against Candida albicans, more than 128 µM. This molecule also had a half-inhibitory concentration (IC50) in the assay with Vero of more than 128 µM. Besides, in assay [3], the Ratio worked out at 50.
